Measured values published in ChEMBL document CHEMBL3745596, “Chlorophenoxy aminoalkyl derivatives as histamine H(3)R ligands and antiseizure agents” (Bioorg Med Chem, 2016).
Calls of active or inactive are those of the source.

Columns and labels:
Histamine H3 receptor = Histamine H3 receptor (Homo sapiens, UniProt Q9Y5N1); test: Displacement of [3H]-Nalpha-methylhistamine from human recombinant histamine H3 receptor expressed in HEK293 cells after 90 mins; assay type: cell-based
Mus musculus [1] = test: Anticonvulsant activity in CF1 albino mouse assessed as protection against maximal electroshock-induced seizure at 3 mg/kg, ip after 0.5 hrs; assay type: functional, organism-based
Outline: (§1)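 Male CF-1 mice dosed ip as suspension in 0.5% methylcellulose. Corneal electrodes deliver 60 Hz alternating current, 50 mA for […], after a drop of 0.5% tetracaine HCl in 0.9% NaCl per eye. Protection means abolition of hindlimb tonic extension; scored as protected/tested, or ED50 with 95% confidence interval.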

Mus musculus [2] = test: Anticonvulsant activity in CF1 albino mouse assessed as protection against maximal electroshock-induced seizure at 10 mg/kg, ip after 0.5 hrs; assay type: functional, organism-based; outline: as §1
Mus musculus [3] = test: Anticonvulsant activity in CF1 albino mouse assessed as protection against maximal electroshock-induced seizure at 30 mg/kg, ip after 0.5 hrs; assay type: functional, organism-based; outline: as §1
Mus musculus [4] = test: Anticonvulsant activity in CF1 albino mouse assessed as protection against maximal electroshock-induced seizure at 30 mg/kg, ip after 4 hrs; assay type: functional, organism-based; outline: as §1
Mus musculus [5] = test: Anticonvulsant activity in CF1 albino mouse assessed as protection against maximal electroshock-induced seizure at 100 mg/kg, ip after 0.5 hrs; assay type: functional, organism-based; outline: as §1
Mus musculus [6] = test: Anticonvulsant activity in CF1 albino mouse assessed as protection against maximal electroshock-induced seizure at 100 mg/kg, ip after 4 hrs; assay type: functional, organism-based; outline: as §1
Mus musculus [7] = test: Anticonvulsant activity in CF1 albino mouse assessed as protection against subcutaneous pentetrazole-induced seizure at 30 mg/kg, ip after 0.5 hrs; assay type: functional, organism-based
Outline: (§2)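 Male CF-1 mice, ip in 0.5% methylcellulose; pentetrazole at CD97 (85 mg/kg) injected subcutaneously in a loose fold of neck skin. Observed 30 min; absence of even a threshold seizure (single clonic spasm lasting at least 5 s) counted as protection. Scored protected/tested, or ED50.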

Mus musculus [8] = test: Anticonvulsant activity in CF1 albino mouse assessed as protection against subcutaneous pentetrazole-induced seizure at 30 mg/kg, ip after 4 hrs; assay type: functional, organism-based; outline: as §2
Mus musculus [9] = test: Anticonvulsant activity in CF1 albino mouse assessed as protection against subcutaneous pentetrazole-induced seizure at 100 mg/kg, ip after 0.5 hrs; assay type: functional, organism-based; outline: as §2
Mus musculus [10] = test: Anticonvulsant activity in CF1 albino mouse assessed as protection against subcutaneous pentetrazole-induced seizure at 100 mg/kg, ip after 4 hrs; assay type: functional, organism-based; outline: as §2
Mus musculus [11] = test: Neurotoxicity in CF1 albino mouse at 3 mg/kg, ip after 0.5 hrs by rotarod test; assay type: toxicity, organism-based; conditions: in vivo
Outline: (§3)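 Rotarod neurotoxicity in male albino CF-1 mice dosed ip with compound suspended in 0.5% methylcellulose. Animal placed on a 1 inch diameter knurled plastic rod rotating at 6 rpm. Neurotoxicity scored when the animal falls off three times within 1 min. Readout is number of animals toxic/number tested at the stated time after dosing. TD50 with 95% confidence interval from the quantitative study.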

Mus musculus [12] = test: Neurotoxicity in CF1 albino mouse at 10 mg/kg, ip after 0.5 hrs by rotarod test; assay type: toxicity, organism-based; conditions: in vivo
Outline: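 Rotarod neurotoxicity in male CF-1 mice dosed ip as 0.5% methylcellulose suspension: mouse placed on 1 inch knurled rod rotating at 6 rpm; toxicity when the animal falls off three times within 1 min, with other signs noted. Scored as toxic/tested at 0.5 h and 4 h.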

Mus musculus [13] = test: Neurotoxicity in CF1 albino mouse at 30 mg/kg, ip after 0.5 hrs by rotarod test; assay type: toxicity, organism-based; conditions: in vivo; outline: as §3
Mus musculus [14] = test: Neurotoxicity in CF1 albino mouse at 30 mg/kg, ip after 4 hrs by rotarod test; assay type: toxicity, organism-based; conditions: in vivo; outline: as §3
Mus musculus [15] = test: Neurotoxicity in CF1 albino mouse assessed as unable to grasp rotarod and death at 100 mg/kg, ip after 0.5 hrs by rotarod test; assay type: toxicity, organism-based; conditions: in vivo
Outline: (§4)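 Male albino CF-1 mice dosed ip with compound suspended in 0.5% methylcellulose, then placed on a 1-inch knurled plastic rod turning at 6 rpm. A fall three times within 1 min counted as neurotoxicity. Observations were made at 0.5 h and 4 h after dosing. Result given as animals showing toxicity per animals tested, with the kind of toxicity recorded.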

Mus musculus [16] = test: Neurotoxicity in CF1 albino mouse at 100 mg/kg, ip after 4 hrs by rotarod test; assay type: toxicity, organism-based; conditions: in vivo; outline: as §3
Mus musculus [17] = test: Neurotoxicity in CF1 albino mouse assessed as death at 300 mg/kg, ip after 0.5 hrs by rotarod test; assay type: toxicity, organism-based; conditions: in vivo; outline: as §4
Mus musculus [18] = test: Neurotoxicity in CF1 albino mouse at 300 mg/kg, ip after 4 hrs by rotarod test; assay type: toxicity, organism-based; conditions: in vivo; outline: as §3
Rattus norvegicus = test: Anticonvulsant activity in Sprague-Dawley rat assessed as protection against maximal electroshock-induced seizure at 30 mg/kg, po; assay type: functional
Mus musculus [19] = test: Anticonvulsant activity in CF1 albino mouse assessed as protection against 6 Hz-psychomotor-induced seizure at 50 mg/kg, ip after 0.5 hrs; assay type: functional, organism-based
Outline: (§5)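 Male CF-1 mice, ip suspension in 0.5% methylcellulose. Corneal stimulation 0.2 ms monopolar rectangular pulses at 6 Hz, 32 mA for 3 s via constant-current device; mice without minimal clonic phase seizure counted protected. Groups of four; read at 0.25, 0.5, 1, 2, 4 h; result as protected/tested.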

Mus musculus [20] = test: Anticonvulsant activity in CF1 albino mouse assessed as protection against 6 Hz-psychomotor-induced seizure at 50 mg/kg, ip after 1 hr; assay type: functional, organism-based; outline: as §5
Mus musculus [21] = test: Anticonvulsant activity in CF1 albino mouse assessed as protection against 6 Hz-psychomotor-induced seizure at 50 mg/kg, ip after 2 hrs; assay type: functional, organism-based; outline: as §5
Mus musculus [22] = test: Anticonvulsant activity in CF1 albino mouse assessed as protection against 6 Hz-psychomotor-induced seizure at 50 mg/kg, ip after 4 hrs; assay type: functional, organism-based; outline: as §5
Mus musculus [23] = test: Neurotoxicity in CF1 albino mouse at 50 mg/kg, ip after 1 hr by rotarod test; assay type: toxicity, organism-based; conditions: in vivo; outline: as §3
Mus musculus [24] = test: Neurotoxicity in CF1 albino mouse at 50 mg/kg, ip after 2 hrs by rotarod test; assay type: toxicity, organism-based; conditions: in vivo; outline: as §3
Mus musculus [25] = test: Neurotoxicity in CF1 albino mouse at 50 mg/kg, ip after 4 hrs by rotarod test; assay type: toxicity, organism-based; conditions: in vivo; outline: as §3
Mus musculus [26] = test: Anticonvulsant activity in CF1 albino mouse assessed as protection against 6 Hz-psychomotor-induced seizure at 50 mg/kg, ip after 0.25 hrs; assay type: functional, organism-based; outline: as §5
Mus musculus [27] = test: Neurotoxicity in CF1 albino mouse at 50 mg/kg, ip after 0.25 hrs by rotarod test; assay type: toxicity, organism-based; conditions: in vivo; outline: as §3
Mus musculus [28] = test: Anticonvulsant activity in ip dosed CF1 albino mouse assessed as protection against subcutaneous pentetrazole-induced seizure after 0.25 hrs; assay type: functional; outline: as §2
Mus musculus [29] = test: Anticonvulsant activity in ip dosed CF1 albino mouse assessed as protection against maximal electroshock-induced seizure after 0.25 hrs; assay type: functional; outline: as §1

Sequence of Histamine H3 receptor (Q9Y5N1 whole entry): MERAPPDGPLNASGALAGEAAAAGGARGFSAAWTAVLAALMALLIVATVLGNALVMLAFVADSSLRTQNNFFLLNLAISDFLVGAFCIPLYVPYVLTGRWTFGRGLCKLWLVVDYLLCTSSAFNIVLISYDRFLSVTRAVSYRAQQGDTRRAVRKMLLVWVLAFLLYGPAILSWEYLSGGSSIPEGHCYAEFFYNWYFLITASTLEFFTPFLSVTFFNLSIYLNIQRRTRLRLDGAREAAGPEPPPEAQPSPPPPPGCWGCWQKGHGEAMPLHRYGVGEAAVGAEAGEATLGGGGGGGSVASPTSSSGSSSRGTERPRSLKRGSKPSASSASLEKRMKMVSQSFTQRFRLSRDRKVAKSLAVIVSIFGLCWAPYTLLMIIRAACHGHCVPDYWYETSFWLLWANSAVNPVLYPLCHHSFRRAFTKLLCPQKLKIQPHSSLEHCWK

SMILES	Ki (Histamine H3 receptor) [nM]	Activity (Mus musculus [1])	Activity (Mus musculus [2])	Activity (Mus musculus [3])	Activity (Mus musculus [4])	Activity (Mus musculus [5])	Activity (Mus musculus [6])	Activity (Mus musculus [7])	Activity (Mus musculus [8])	Activity (Mus musculus [10])	Activity (Mus musculus [11])	Activity (Mus musculus [12])	Activity (Mus musculus [13])	Activity (Mus musculus [14])	Activity (Mus musculus [15])	Activity (Mus musculus [16])	Activity (Mus musculus [18])	Activity (Rattus norvegicus) [%]	Activity (Mus musculus [21])	Activity (Mus musculus [22])	also measured
Clc1cccc(OCCCCCCN2CCCCC2)c1.O=C(O)C(=O)O	255	inactive	inactive	Active	inactive	Active	Active	inactive	inactive	inactive	Non-toxic	Non-toxic	Non-toxic	Non-toxic	Toxic	Non-toxic	Non-toxic	25	inactive	inactive	Activity (Mus musculus [9]): inactive; Activity (Mus musculus [17]): Toxic; Activity (Mus musculus [19]): inactive; Activity (Mus musculus [20]): inactive; Activity (Mus musculus [23]): Non-toxic; Activity (Mus musculus [24]): Non-toxic; Activity (Mus musculus [25]): Non-toxic
Clc1ccc(OCCCCCCCN2CCCCCC2)cc1.O=C(O)C(=O)O	203	inactive	inactive	Active	inactive	Active	Active	inactive	inactive		Non-toxic	Non-toxic	Non-toxic	Non-toxic	Toxic	Non-toxic	Non-toxic	25	inactive	inactive	Activity (Mus musculus [26]): inactive; Activity (Mus musculus [27]): Non-toxic; Activity (Mus musculus [24]): Non-toxic; Activity (Mus musculus [25]): Non-toxic
CCCC(CCC)C(=O)O [VALPROIC ACID]																					ED50 (Mus musculus [28]): 220 mg/kg
CCC1(c2ccccc2)C(=O)NC(=O)NC1=O [PHENOBARBITAL]																					ED50 (Mus musculus [29]): 21.8 mg/kg; ED50 (Mus musculus [28]): 13.2 mg/kg
Clc1cccc(OCCCCCCCN2CCCCCC2)c1.O=C(O)C(=O)O	> 150000			inactive	inactive	Active	inactive	inactive	inactive	inactive			Non-toxic	Non-toxic		Non-toxic	Non-toxic				
